The values below come from PubChem BioAssay AID493227 (Broad Institute, 2011).

Where “and” joins values, the source holds several entries; their conditions need not be identical. Equal values may be shown once. Calls of active or inactive are those of the source.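 How the source made its calls: active means fitted curve reaches 40% activation at a dose no higher than the top dose validly tested; inconclusive means flat curve between 30 and 70% activation, or poor fit; inactive means the rest, including signal moving against the expected rise.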 Some results are limits rather than exact numbers.

Test system in one experiment: not listed separately
Nature of the experiment: HRE-luciferase activation in U2OS cells, dose response, cell-based, luminescence, U2OS HRE-luc, dry powder, set 8 (AID 493227). The conditions noted are these: U2OS HRE-luciferase reporter, luminescence, HIF activation; at 38 µM (top of the series). In a few lines:
(§1)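 Material: human U2OS osteosarcoma cells stably carrying 3×HRE-luciferase reporter. Input: 6,000 cells per well. Technique: Steady-Glo luminescence. Medium: phenol red-free DMEM with 10% FBS, no hygromycin. Times: 24 h plating, 24 h compound treatment.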
In general terms: In a reporter assay the amount or activity of a reporter protein is the signal.
For the molecule `O=C(Nc1ncc(-c2ccccc2)o1)c1cc(-c2ccccc2)on1`, the activation was -20.6% (inactive).

For the molecule `Cc1ccc(NC(=O)c2cc(-c3ccccc3)on2)cn1`, the activation was -3.16% (inactive).

For the molecule `O=C(Nc1ncc2ccccc2n1)c1cc(-c2ccccc2)on1`, the activation was 8.54% (inactive).

As to `Cc1ccccc1CNC(=O)c1cc(-c2ccccc2)on1`, the activation is 17.1% (inactive).

As to `CN1CCN(C(=O)c2cc(-c3ccccc3)on2)CC1`, the activation was -33.9% (inactive).

With `O=C(NCC1CCCCC1)c1cc(-c2ccccc2)on1`, the activation is 15.7% (inactive).

In the case of `O=C(NC1CCc2ccccc2C1)c1cc(-c2ccccc2)on1` (stereo not drawn), the activation is -11.6% (inactive).

For the molecule `O=C(c1cc(-c2ccccc2)on1)N1CCC(CO)CC1`, the activation was -18% (inactive).

In the case of `O=C(Nc1ccc2ccccc2n1)c1cc(-c2ccccc2)on1`, the activation was -20.3% (inactive).

Take `O=C(c1cc(-c2ccccc2)on1)N1CCN(c2ccncc2)CC1`: the activation is -11.8% (inactive).

With `O=C(Nc1nc(-c2ccccc2)cs1)c1cc(-c2ccccc2)on1`, the activation was -11.1% (inactive).

With `O=C(Nc1nnc(-c2ccccc2)s1)c1cc(-c2ccccc2)on1`, the activation is 6.25% (inactive).

`c1ccc(-c2nnc(-c3ccccn3)nc2N2CCC(C3CCCCC3)C2)cc1` (stereo not drawn): the activation was 2190% (inactive).

As to `O=C(Nc1cn2ccccc2n1)c1cc(-c2ccccc2)on1`, the activation is -5.39% (inactive).

In the case of `O=C(c1cc(-c2ccccc2)on1)N1CCC(N2CCOCC2)CC1`, the activation was -9.31% (inactive).

In the case of `Cc1ccc(CNC(=O)c2cc(-c3ccccc3)on2)cc1`, the activation was -27% (inactive).

Take `Oc1ccc(CN2CCc3ccccc3C2)c2cccnc12`: the activation is 99.2% (inactive).

As to `O=C(c1cc(-c2ccccc2)on1)N1CCc2cccnc21`, the activation was -1.93% (inactive).

For `Cn1c(NC(=O)c2cc(-c3ccccc3)on2)nc2ccccc21`, the activation is 5.66% (inactive).

Take `Cn1c(-c2ccccc2)cnc1NC(=O)c1cc(-c2ccccc2)on1`: the activation is 8.45% (inactive).

Consider `O=C(Nc1nc2ccccc2s1)c1cc(-c2ccccc2)on1`, for which the activation is 9.05% (inactive).

Consider `O=C(c1cc(-c2ccccc2)on1)N1CCC(N2CCCC2)CC1`, for which the activation is -2.94% (inactive).

In the case of `O=C(Nc1cnc2ccccc2c1)c1cc(-c2ccccc2)on1`, the activation is 22.1% (inactive).

The test system of the next experiment is U2OS HRE-luciferase reporter, luminescence, HIF activation. The experiment is described as above.
Settings: not given
In short, it runs like this:
as §1
As to `c1ccc(-c2nnc(-c3ccccn3)nc2N2CCC(N3CCOCC3)CC2)cc1`, the AC40 is 2.18 µM.

Take `CC(C)(C)CCNc1nc(-c2ccccn2)nnc1-c1ccccc1`: the AC40 was 1.41 µM and 0.785 µM.

Consider `c1ccc(-c2nnc(-c3ccccn3)nc2NCc2cccnc2)cc1`, for which the AC40 was 3.73 µM.

With `c1ccc(-c2nnc(-c3ccccn3)nc2NCC2CCCCC2)cc1`, the AC40 was 1.28 µM.

As to `CC(C)(C)OC(=O)N1CCN(Cc2ccc(O)c3ncccc23)CC1`, the AC40 is > 38 µM (inactive).

Consider `c1ccc(-c2nnc(-c3ccccn3)nc2NCCCN2CCOCC2)cc1`, for which the AC40 was 3.61 µM.

As to `c1ccc(-c2nnc(-c3ccccn3)nc2Nc2cnc3ccccc3n2)cc1`, the AC40 was 3.83 µM.

For the molecule `c1ccc(-c2ccc(CNc3nc(-c4ccccn4)nnc3-c3ccccc3)cc2)cc1`, the AC40 is 0.379 µM.

As for `c1ccc(CNc2nc(-c3ccccn3)nnc2-c2ccccc2)cc1`, the AC40 is 3.22 µM.

`c1ccc(-c2nnc(-c3ccccn3)nc2N2CCN(c3ccncc3)CC2)cc1`: the AC40 was 2.35 µM.

Turning to `c1ccc(-c2nnc(-c3ccccn3)nc2NCC2CCOCC2)cc1`, the AC40 is 5.01 µM.

As to `O=C(NCC1CC1)c1cc(-c2ccccc2)on1`, the AC40 is 1.5 µM.

As to `Cn1c(-c2ccccc2)cnc1Nc1nc(-c2ccccn2)nnc1-c1ccccc1`, the AC40 was 4.17 µM.

On to `c1ccc(-c2nnc(-c3ccccn3)nc2NCC2CC2)cc1`, for which the AC40 was 2.77 µM.

Regarding `c1ccc(-c2nnc(-c3ccccn3)nc2N2CCC(c3ccccc3)C2)cc1` (stereo not drawn), the AC40 is 0.509 µM.

In the case of `O=C(NC1Cc2ccccc2C1)c1cc(-c2ccccc2)on1`, the AC40 is > 38 µM (inactive).

Take `Oc1ccc(CNC2CCc3ccccc32)c2cccnc12` (stereo not drawn): the AC40 is 13.9 µM.

Consider `OCCCNc1nc(-c2ccccn2)nnc1-c1ccccc1`, for which the AC40 is 7.76 µM.

As to `C[C@@H](Nc1nc(-c2ccccn2)nnc1-c1ccccc1)c1ccccc1`, the AC40 was 1.61 µM.

For the molecule `OCC1CCN(Cc2ccc(O)c3ncccc23)CC1`, the AC40 was 15.9 µM.

Consider `CCCCNC(=O)c1cc(-c2ccccc2)on1`, for which the AC40 was 3.17 µM.

In the case of `C=CCNc1nc(-c2ccccn2)nnc1-c1ccccc1`, the AC40 was 1.3 µM.

As for `Cc1ccccc1CNc1nc(-c2ccccn2)nnc1-c1ccccc1`, the AC40 is 2.08 µM.

On to `Cc1ccc(Nc2nc(-c3ccccn3)nnc2-c2ccccc2)cn1`, for which the AC40 is 3.28 µM.

For `O=C(NCc1ccccc1)c1cc(-c2ccccc2)on1`, the AC40 is > 38 µM (inactive).

As for `Cc1cccc(Nc2nc(-c3ccccn3)nnc2-c2ccccc2)n1`, the AC40 is 1.89 µM.

As to `Clc1cccc(CNc2nc(-c3ccccn3)nnc2-c2ccccc2)c1`, the AC40 is 0.826 µM.

Turning to `COc1ccc(CNc2nc(-c3ccccn3)nnc2-c2ccccc2)cc1`, the AC40 was 0.782 µM.

As to `c1ccc(-c2nnc(-c3ccccn3)nc2Nc2nc3ccccc3s2)cc1`, the AC40 is 2.87 µM.

As to `c1ccc(-c2cccc(CNc3nc(-c4ccccn4)nnc3-c3ccccc3)c2)cc1`, the AC40 was 0.06 µM.

Consider `CN1CCN(c2nc(-c3ccccn3)nnc2-c2ccccc2)CC1`, for which the AC40 was 3.01 µM.

As to `Cc1ccc(CNc2nc(-c3ccccn3)nnc2-c2ccccc2)cc1C`, the AC40 was 0.364 µM.

On to `c1ccc(-c2nnc(-c3ccccn3)nc2NCCN2CCOCC2)cc1`, for which the AC40 is 1.96 µM.

In the case of `c1ccc(-c2nnc(-c3ccccn3)nc2NCc2ccccn2)cc1`, the AC40 was 8.01 µM.

Turning to `C[C@@H](Nc1nc(-c2ccccn2)nnc1-c1ccccc1)C1CCCCC1`, the AC40 was 1.88 µM.

For `CC(C)(C)c1ccc(CNc2nc(-c3ccccn3)nnc2-c2ccccc2)cc1`, the AC40 is 0.393 µM.

On to `CC1CN(Cc2ccc(O)c3ncccc23)CC(C)O1` (stereo not drawn), for which the AC40 was 36.6 µM.

On to `CN(C)CCNC(=O)c1cc(-c2ccccc2)on1`, for which the AC40 was > 38 µM (inactive).

Turning to `c1ccc(-c2csc(Nc3nc(-c4ccccn4)nnc3-c3ccccc3)n2)cc1`, the AC40 was 13.9 µM.

Regarding `Oc1ccc(CN2CCC(Cc3ccccc3)CC2)c2cccnc12`, the AC40 was 11.1 µM.

For `c1ccc(-c2nnc(Nc3nc(-c4ccccn4)nnc3-c3ccccc3)s2)cc1`, the AC40 is 0.582 µM.

As for `O=C(NCCN1CCCCC1)c1cc(-c2ccccc2)on1`, the AC40 is > 38 µM (inactive).

On to `Oc1ccc(CN2CCc3ccccc3C2)c2cccnc12`, for which the AC40 was 2.32 µM.

With `O=C(NCCCn1ccnc1)c1cc(-c2ccccc2)on1`, the AC40 is 4.16 µM.

In the case of `Oc1ccc(CN2CCC3CCCCC3C2)c2cccnc12` (stereo not drawn), the AC40 was 4.8 µM.

On to `CN(C)c1nc(-c2ccccn2)nnc1-c1ccccc1`, for which the AC40 was 6.62 µM.

In the case of `c1ccc(CCNc2nc(-c3ccccn3)nnc2-c2ccccc2)cc1`, the AC40 was 1.35 µM.

On to `C[C@H](Nc1nc(-c2ccccn2)nnc1-c1ccccc1)C1CCCCC1`, for which the AC40 was 1.16 µM.

`COc1cccc(CNc2nc(-c3ccccn3)nnc2-c2ccccc2)c1`: the AC40 was 1.31 µM.

Turning to `c1ccc(-c2nnc(-c3ccccn3)nc2NCCc2ccccn2)cc1`, the AC40 is 3.14 µM.

In the case of `O=C(NCCCCO)c1cc(-c2ccccc2)on1`, the AC40 is 1.65 µM.

`Cc1cccc(CNC(=O)c2cc(-c3ccccc3)on2)c1`: the AC40 is > 38 µM (inactive).

As for `Oc1ccc(CNC2Cc3ccccc3C2)c2cccnc12`, the AC40 was 8.12 µM.

Consider `O=C(NCCCO)c1cc(-c2ccccc2)on1`, for which the AC40 was 5.37 µM.

On to `c1ccc(-c2cnc(Nc3nc(-c4ccccn4)nnc3-c3ccccc3)s2)cc1`, for which the AC40 is 10.7 µM.

`Cc1cccc(CNc2nc(-c3ccccn3)nnc2-c2ccccc2)c1`: the AC40 is 2.09 µM.

Take `Cc1cccc(NC(=O)c2cc(-c3ccccc3)on2)n1`: the AC40 was > 38 µM (inactive).

In the case of `O=C(NCCCN1CCOCC1)c1cc(-c2ccccc2)on1`, the AC40 was 7.62 µM.

For the molecule `N#CC1(c2ccccc2)CCN(Cc2ccc(O)c3ncccc23)CC1`, the AC40 is 14.5 µM.

`CC(Nc1nc(-c2ccccn2)nnc1-c1ccccc1)c1ccccc1` (stereo not drawn): the AC40 is 0.875 µM.

On to `CC(C)(C)CCNC(=O)c1cc(-c2ccccc2)on1`, for which the AC40 is 5.03 µM.

With `COc1ccccc1N1CCN(Cc2ccc(O)c3ncccc23)CC1`, the AC40 is 11.8 µM.

Regarding `O=C(NCCN1CCOCC1)c1cc(-c2ccccc2)on1`, the AC40 was 8.1 µM.

Take `Cc1ccc(CNc2nc(-c3ccccn3)nnc2-c2ccccc2)cc1`: the AC40 was 1.28 µM.

In the case of `OCC1CCN(c2nc(-c3ccccn3)nnc2-c2ccccc2)CC1`, the AC40 was 12.1 µM.
